Assay outcomes: PubChem, Johns Hopkins Ion Channel Center
TRPC4 PAM: allosteric potentiators of mouse TRPC4 channel; 310,000 tested, 0.42% active; Q9QUQ5; B-score at 10 µM; HEK293 TRPC4beta/mu-opioid, DAMGO EC20, Fluo-4 Ca2+ flux; stronger effect = higher value; AID 2227;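 active = B-score of calcium response area above 5 SD of library B-scores, with initial fluorescence ratio within 5 SD of library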;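 note: B-score of integrated fluorescence ratio over time as area under calcium response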
TRPC4 inh: TRPC4 (mouse) channel inhibition; Q9QUQ5; HEK293 TRPC4beta/mu-opioid, DAMGO-evoked Fluo4 calcium flux; stronger effect = lower value; B-score at 10 µM; 300,000 tested, 0.39% active;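 active = B-score over 3 SD under the library average, no early fluorescence shift, positive overall ratio signal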
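Test system – stable TRPC4beta/mu-opioid receptor HEK293 cells · Probe or stimulus – DAMGO, a submaximal dose followed by a maximal one · Dosing – one concentration per compound · Signal – Fluo4 calcium fluorescence by kinetic imaging, 5 s 1 Hz baseline · Evaluation – per-well B score of integrated baseline-normalized Fluo4 ratio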
TRPC6 inh: inhibitors of mouse TRPC6 channel | HEK293-TRPC6, membrane potential dye, ACh-evoked depolarization; stronger effect = lower value | 310,000 tested, 1.1% active | B-score at 10 µM | Q61143;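 active = B-score under library mean minus 3 SD, initial fluorescence not abnormally high, positive integrated signal ratio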;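 note: B-score derived from integrated fluorescence ratio over the kinetic read; more negative B-score means stronger inhibition of depolarization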
Target sequence (Q61143 whole entry, looked up): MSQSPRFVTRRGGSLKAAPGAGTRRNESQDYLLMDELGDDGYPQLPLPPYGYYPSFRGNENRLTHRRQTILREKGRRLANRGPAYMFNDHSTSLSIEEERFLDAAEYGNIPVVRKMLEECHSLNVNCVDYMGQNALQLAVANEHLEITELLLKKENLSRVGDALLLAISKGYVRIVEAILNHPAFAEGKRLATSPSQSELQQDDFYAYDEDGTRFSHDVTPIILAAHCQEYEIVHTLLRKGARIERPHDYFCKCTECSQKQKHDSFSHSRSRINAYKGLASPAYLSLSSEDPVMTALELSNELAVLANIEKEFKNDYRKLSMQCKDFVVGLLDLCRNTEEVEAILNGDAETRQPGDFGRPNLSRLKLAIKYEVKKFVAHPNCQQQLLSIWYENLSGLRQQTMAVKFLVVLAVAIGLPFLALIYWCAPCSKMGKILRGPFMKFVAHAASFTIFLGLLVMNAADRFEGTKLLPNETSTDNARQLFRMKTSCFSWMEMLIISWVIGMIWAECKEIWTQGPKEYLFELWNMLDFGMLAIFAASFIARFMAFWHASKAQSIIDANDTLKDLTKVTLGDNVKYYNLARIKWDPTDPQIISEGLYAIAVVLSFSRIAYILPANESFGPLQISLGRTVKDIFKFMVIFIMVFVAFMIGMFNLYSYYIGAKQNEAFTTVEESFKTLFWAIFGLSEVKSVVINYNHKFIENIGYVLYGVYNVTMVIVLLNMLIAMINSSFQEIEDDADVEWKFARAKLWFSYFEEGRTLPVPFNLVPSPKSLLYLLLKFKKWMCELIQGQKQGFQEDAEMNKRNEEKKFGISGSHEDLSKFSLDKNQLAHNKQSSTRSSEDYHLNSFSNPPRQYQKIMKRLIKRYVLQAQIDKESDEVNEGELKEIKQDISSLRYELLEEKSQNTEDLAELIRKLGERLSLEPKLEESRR
TRPC4 agonist: opens the mouse TRPC4 cation channel | HEK293 TRPC4beta/mu-opioid, Fluo4 calcium fluorescence; stronger effect = higher value | B-score at 10 µM | AID 2237 | 310,000 tested, 0.49% active | Q9QUQ5;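 active = B-score above 5 SD of library B-scores, and initial fluorescence ratio not above library mean plus 5 SD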;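 note: positive B-score marks a calcium rise read as TRPC4 activation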
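Material: TRPC4beta and mu-opioid receptor HEK293 stable cells | Incubation: 45 min room-temperature Fluo4 loading, 110 s read | Detection: Kinetic Fluo4 calcium fluorescence | Measure: Integrated baseline-normalised fluorescence ratio, converted to per-well B score | Benchmarks: Low control buffer alone, high control maximal DAMGO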
TRPC6 act: mouse TRPC6 channel activation; HEK293-TRPC6 membrane potential dye fluorescence; stronger effect = higher value; 310,000 tested, 0.13% active; B-score at 10 µM; Q61143;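 active = B-score of the integrated fluorescence ratio above library mean plus 3 SD, and starting fluorescence ratio within library mean plus 5 SD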;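 note: higher score means more depolarization so channel activation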
TRPC4 spec 2: mouse TRPC4 off-target activity of TRPC6 inhibitors, second screen. inhibition, % at 10 µM. 920 tested, 42% active. shares compounds with TRPC6 inh. AID 2776. HEK293 TRPC4/MOR, membrane potential dye fluorescence; channel activated by saturating DAMGO dose;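 active = compounds whose fluorescence signal differed from control wells by over 3 SD, either direction, in both duplicate plates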
TRPC4 spec: selectivity of TRPC6 inhibitors: effect on mouse TRPC4; shares compounds with TRPC6 inh; HEK293 TRPC4/mu-opioid, membrane potential fluorescence; 920 tested, 61% active; activity change, negative = inhibition, % at 10 µM;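 active = rise or fall in signal beyond 3 SD of buffer-only wells in both replicate plates, either sign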;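 note: integrated kinetic ratio of fluorescence range over baseline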
HEK293 MPD ctr 2-1: second check of TRPC6 inhibitor effects in parental HEK293 cells; shares compounds with TRPC6 inh; parental HEK293 membrane potential dye fluorescence; maximal acetylcholine challenge after compound addition; signal change vs control, % at 10 µM; 920 tested, 31% active;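 active = membrane potential signal moving either way by over 3 SD of the maximum-effect control, in both duplicate plates, meaning non-specific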
HEK293 MPD ctr-1: checks TRPC6 inhibitor effects in parental HEK293 cells | 920 tested, 60% active | membrane potential signal change, % at 10 µM | AID 2780 | parental HEK293 membrane potential dye fluorescence | shares compounds with TRPC6 inh;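 active = membrane potential signal shifting up or down by more than 3 SD of buffer-only wells, on both duplicate plates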
HEK293 MPD ctr-2: parental HEK293 nonspecific activity of TRPC6 modulators; shares compounds with TRPC6 inh; membrane potential dye fluorescence; membrane potential signal change, % at 10 µM; 2,400 tested, 51% active; AID 488924;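 active = membrane potential signal moves up or down beyond 5 SD from buffer-only wells, on both duplicate plates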
HEK293 MPD ctr 2-2: second counter-screen for TRPC6 modulators: effect in parental HEK293 cells. membrane potential dye fluorescence; after compound, maximal acetylcholine stimulation. shares compounds with TRPC6 inh. 2,400 tested, 14% active. inhibition, % at 10 µM;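 active = membrane potential signal drops by more than 5 SD from the mean control signal, in both duplicate plates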;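 note: plate controls were acetylcholine ECmax control wells for no effect and buffer only wells for full effect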
TRPC4 ctr mod: selectivity of TRPC6 modulators against mouse TRPC4; shares compounds with TRPC6 inh; HEK293 TRPC4/mu-opioid, membrane potential fluorescence; percent change from control (negative = decrease, positive = increase), % at 10 µM; 2,400 tested, 69% active; AID 488927;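 active = membrane potential signal moved up or down beyond 5 SD of buffer control wells, in both duplicate plates, actives on both sides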;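 note: plate controls were assay buffer wells for no effect and DAMGO maximal-effect wells for full effect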
TRPC4 ctr inh 2: mouse TRPC4 off-target activity of TRPC6 modulators, second screen; shares compounds with TRPC6 inh; HEK293 TRPC4/mu-opioid, membrane potential dye fluorescence; stimulated with maximal-effect DAMGO; inhibition, % at 10 µM; 2,400 tested, 55% active; AID 488928;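 active = drop in membrane potential signal beyond 5 SD of the control wells in both duplicate plates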;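 note: TRPC4 counter screen for TRPC6 hits run under conditions tuned for TRPC6 not TRPC4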
TRPC6 block conf: confirmation of mouse TRPC6 inhibitors. shares compounds with TRPC6 inh. HEK293-TRPC6, membrane potential dye, ACh-evoked depolarization. inhibition, % at 10 µM. 3,300 tested, 43% active. AID 488960;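 active = fluorescence ratio falls more than 5 SD below the full-stimulation control mean, in both duplicate runs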;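 note: integrated fluorescence ratio of peak minus minimum over baseline after agonist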
TRPC6 act confirm: mouse TRPC6 activator confirmation | shares compounds with TRPC6 inh | activation, % at 10 µM | 2,800 tested, 11% active | HEK293-TRPC6 membrane potential dye fluorescence, FDSS;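 active = ratio signal rise beyond 5 SD above unstimulated control wells' mean, seen in both duplicate runs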;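 note: plate controls were buffer EC0 wells for no effect and acetylcholine ECmax response for full effect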
An asterisk follows results filed as active; i = inactive; x = no result given; + = active, no number. Only some compounds are listed: those with a hit (about 2.3% of all), similar ones and a draw of the others.

SMILES	TRPC4 PAM	TRPC4 inh	TRPC6 inh	TRPC4 agonist	TRPC6 act	HEK293 MPD ctr-2	HEK293 MPD ctr 2-2	TRPC4 ctr mod	TRPC4 ctr inh 2	TRPC6 block conf	TRPC6 act confirm	others
CCc1ccc(NC(=O)CSc2nc3nc(C)cc(C)n3n2)cc1	i	i	i	i	i	x	x	x	x	x	x
CCOC(=O)c1cc(CC)sc1NC(=O)c1ccc([N+](=O)[O-])c(N2CCOCC2)c1	i	i	i	i	i	x	x	x	x	x	x
CCN(CC)C(=O)C1CCCN(C(=O)CCn2nnnc2CN2CCOCC2)C1 (stereo not given)	i	i	i	i	i	x	x	x	x	x	x
Cc1ccsc1C(C(=O)NC(C)(C)C)N(Cc1ccco1)C(=O)c1csnn1 (stereo not given)	i	i	i	i	i	x	x	x	x	x	x
O=C(CSC1=N/C(=C/c2ccc(Cl)c(Cl)c2)C(=O)N1c1ccccc1F)NC1CC1	i	i	i	i	i	x	x	x	x	x	x
O=C(Nc1ccc(Cl)c([N+](=O)[O-])c1)c1ccncc1	i	i	i	i	i	x	x	x	x	x	x
N=c1c(-c2nc3ccccc3[nH]2)cc(C(=O)c2cccs2)nn1-c1ccccc1	i	i	-7.7*	i	i	x	x	x	x	68%*	i	TRPC4 spec 2=58%*;TRPC4 spec=-14%*;HEK293 MPD ctr 2-1=i;HEK293 MPD ctr-1=-179%*
O=C1CC(c2ccco2)CC(O)=C1C=NCCN1CCNCC1 (stereo not given)	i	i	-8.7*	i	i	x	x	x	x	i	i	TRPC4 spec 2=i;TRPC4 spec=i;HEK293 MPD ctr 2-1=i;HEK293 MPD ctr-1=i
O=C1OCCN/C1=C\C(=O)c1ccc(Cl)cc1	i	i	i	i	i	x	x	x	x	x	x
O=C(Oc1ccccc1Cl)c1ccc2c(=O)n3c(nc2c1)CCC3	i	i	-5.4*	i	i	i	i	i	i	i	i
O=C1c2cccc3cccc(c23)C(=O)N1CC1CCN(CC(O)COc2ccc3ccccc3c2)CC1 (stereo not given)	i	i	i	i	i	x	x	x	x	x	x
CCCCOc1ccc(-c2nnc(-c3cc[n+](C)cc3)o2)cc1	i	i	-8.2*	i	i	x	x	x	x	i	i	TRPC4 spec 2=i;TRPC4 spec=-11%*;HEK293 MPD ctr 2-1=-69%*;HEK293 MPD ctr-1=-200%*
CC(=O)N1CCN(c2ccc(S(=O)(=O)NCCN(C(C)C)C(C)C)cc2[N+](=O)[O-])CC1	i	i	i	i	i	x	x	x	x	x	x
OCCCNc1ncnc2sc3c(c12)CCN(Cc1ccccc1)C3	i	i	-6*	i	i	-137%*	i	-38%*	i	i	i
Cc1cc(N2CCCC2)nc2ccccc12	i	i	-8.2*	i	i	x	x	x	x	53%*	i	TRPC4 spec 2=50%*;TRPC4 spec=-30%*;HEK293 MPD ctr 2-1=-6.5%*;HEK293 MPD ctr-1=-410%*
COCC(=O)N1CCCC(C(=O)c2ccc(-c3ccccc3)c(F)c2)C1 (stereo not given)	i	i	i	i	i	x	x	x	x	x	x
O=C(c1ccc(Oc2cc(Cl)cc(Cl)c2)o1)N1CCCCC1	i	i	-5.6*	i	i	i	i	i	i	i	i
CC(C)(C)n1nnnc1C(c1ccccc1)N1CCc2ccccc2C1 (stereo not given)	i	i	-7.6*	i	i	x	x	x	x	i	i	TRPC4 spec 2=i;TRPC4 spec=12%*;HEK293 MPD ctr 2-1=i;HEK293 MPD ctr-1=6.8%*
Cc1ccc(-n2ncc(C(=O)Nc3cc(Cl)cc(Cl)c3)c2C2CCNCC2)cc1C	i	i	-6.9*	i	i	x	x	x	x	i	i	TRPC4 spec 2=64%*;TRPC4 spec=-12%*;HEK293 MPD ctr 2-1=i;HEK293 MPD ctr-1=i
O=C(OCC(=O)N1CCCC1=O)c1cccc(S(=O)(=O)N2CCOCC2)c1	i	i	i	i	i	x	x	x	x	x	x
O=C(Nc1ccncc1)Nc1ccncc1	i	i	-7.5*	i	i	-310%*	70%*	-50%*	38%*	i	i
CCOC(=O)c1c(NC(=O)C(F)(OC)C(F)(F)F)sc(C(=O)N2CCCCC2)c1C (stereo not given)	i	i	i	i	i	x	x	x	x	x	x
CN1CCN(C(=O)C2CCN(c3ncc(C(F)(F)F)cc3Cl)CC2)CC1	i	i	-5.2*	i	i	i	i	i	i	i	i
Cc1cc(C(=O)N/N=C/c2c(C)[nH]n(-c3ccccc3)c2=O)n[nH]1	i	i	-7.9*	i	i	x	x	x	x	i	i	TRPC4 spec 2=i;TRPC4 spec=-23%*;HEK293 MPD ctr 2-1=i;HEK293 MPD ctr-1=-328%*
O=C(NCCS(=O)(=O)N1CCCCC1)c1ccccc1	i	i	i	i	i	x	x	x	x	x	x
Cc1cccc(C(=O)N2CCc3ccccc3C2)c1[N+](=O)[O-]	i	i	-5.3*	i	i	i	i	16%*	i	i	i
Cc1cc(C)c(C(=O)c2ccc(C(=O)NC(C)(C)C)cc2)c(C)c1	i	i	i	i	i	x	x	x	x	x	x
Nc1c(C(=O)N2CCOCC2)oc2ccccc12	i	i	-5.4*	i	i	i	i	i	i	i	i
CCN1C(=S)SC(=O)C1=C1C=C(C)N(CCO)C(C)=C1	i	i	i	47*	40*	812%*	159%*	134%*	i	x	458%*
